Experimental findings from ChEMBL document CHEMBL4680153, “New Spisulosine Derivative promotes robust autophagic response to cancer cells” (Eur J Med Chem, 2020) are described below.

The subject of one assay is A549. Description: Antiproliferative activity against human A549 cells assessed as reduction in cell growth at 10 uM incubated for 48 hrs by SRB assay relative to control. Type of assay: functional. An outline of the steps: (§1)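 Early-passage cells plated at 40% confluency and left overnight, then exposed to 10 μM compound for 48 h. Growth was measured by sulforhodamine B staining, with absorbance at 510 nm. Percent growth inhibition was calculated against untreated cells.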
On the technique in general: In SRB staining, fixed cells bind dye roughly in proportion to their protein.
For `CCCCCCCCCCCCCC[C@H](O)[C@H](CN(CC)CC)NC(=O)OC(C)(C)C`, the inhibition (in general, the drop in the measured response relative to a control, in per cent) at 10 µM came out at 18.5%.

Turning to `CCCCCCCCCCCCCC[C@H](OCOC)[C@H](CN1CCN(C)CC1)NC(=O)OC(C)(C)C`, the inhibition at 10 µM was 18.2%.

On to `CCCCCCCCCCCCCC[C@H](OCOC)[C@H](CN(CC)CC)NC(=O)OC(C)(C)C`, for which the inhibition at 10 µM worked out at 27.5%.

Take `CCCCCCCCCCCCCC[C@H](O)[C@H](CN1CCSCC1)NC(=O)OC(C)(C)C`: the inhibition at 10 µM was found to be 32%.

`CCCCCCCCCCCCCC[C@H](O)[C@H](CN(CCCC)CCCC)NC(=O)OC(C)(C)C`: the inhibition at 10 µM was found to be 30%.

`CCCCCCCCCCCCCC[C@H](O)[C@H](CO[Si](c1ccccc1)(c1ccccc1)C(C)(C)C)NC(=O)OC(C)(C)C`: the inhibition at 10 µM stood at 14.6%.

On to `CCCCCCCCCCCCCC[C@H](OCOC)[C@H](CO[Si](c1ccccc1)(c1ccccc1)C(C)(C)C)NC(=O)OC(C)(C)C`, for which the inhibition at 10 µM amounted to 15.1%.

For the compound `CCCCCCCCCCCCCC[C@H](OCOC)[C@H](CN(CCCC)CCCC)NC(=O)OC(C)(C)C`, the inhibition at 10 µM amounted to 42.2%.

`CCCCCCCCCCCCCC[C@H](OCOC)[C@H](CN1CCSCC1)NC(=O)OC(C)(C)C`: the inhibition at 10 µM stood at 29.9%.

Another assay deals with DLD-1. Put plainly: Antiproliferative activity against human DLD-1 cells assessed as reduction in cell growth at 10 uM incubated for 48 hrs by SRB assay relative to control. In kind it is functional. An outline of the steps:
as §1
On to `CCCCCCCCCCCCCC[C@H](O)[C@H](CN(CC)CC)NC(=O)OC(C)(C)C`, for which the inhibition at 10 µM is 14.7%.

Take `CCCCCCCCCCCCCC[C@H](OCOC)[C@H](CN1CCN(C)CC1)NC(=O)OC(C)(C)C`: the inhibition at 10 µM amounted to 31.9%.

As to `CCCCCCCCCCCCCC[C@H](OCOC)[C@H](CN(CC)CC)NC(=O)OC(C)(C)C`, the inhibition at 10 µM was determined as 46.2%.

In the case of `CCCCCCCCCCCCCC[C@H](O)[C@H](CN1CCSCC1)NC(=O)OC(C)(C)C`, the inhibition at 10 µM is 32.4%.

Take `CCCCCCCCCCCCCC[C@H](O)[C@H](CN(CCCC)CCCC)NC(=O)OC(C)(C)C`: the inhibition at 10 µM was determined as 23.4%.

In the case of `CCCCCCCCCCCCCC[C@H](O)[C@H](CO[Si](c1ccccc1)(c1ccccc1)C(C)(C)C)NC(=O)OC(C)(C)C`, the inhibition at 10 µM turned out to be 10.4%.

For the compound `CCCCCCCCCCCCCC[C@H](OCOC)[C@H](CO[Si](c1ccccc1)(c1ccccc1)C(C)(C)C)NC(=O)OC(C)(C)C`, the inhibition at 10 µM was -14.6%.

With `CCCCCCCCCCCCCC[C@H](OCOC)[C@H](CN(CCCC)CCCC)NC(=O)OC(C)(C)C`, the inhibition at 10 µM was 56%.

Turning to `CCCCCCCCCCCCCC[C@H](OCOC)[C@H](CN1CCSCC1)NC(=O)OC(C)(C)C`, the inhibition at 10 µM stood at 58.5%.

The subject of a further assay is MDA-MB-231. Put plainly: Antiproliferative activity against human MDA-MB-231 cells assessed as reduction in cell growth at 10 uM incubated for 48 hrs by SRB assay relative to control. Type of assay: functional. The procedure, abridged:
as §1
For `CCCCCCCCCCCCCC[C@H](O)[C@H](CN(CC)CC)NC(=O)OC(C)(C)C`, the inhibition at 10 µM is -1.45%.

Consider `CCCCCCCCCCCCCC[C@H](OCOC)[C@H](CN1CCN(C)CC1)NC(=O)OC(C)(C)C`, for which the inhibition at 10 µM amounted to 24%.

On to `CCCCCCCCCCCCCC[C@H](OCOC)[C@H](CN(CC)CC)NC(=O)OC(C)(C)C`, for which the inhibition at 10 µM worked out at 0.84%.

For the compound `CCCCCCCCCCCCCC[C@H](O)[C@H](CN1CCSCC1)NC(=O)OC(C)(C)C`, the inhibition at 10 µM worked out at 6.84%.

For `CCCCCCCCCCCCCC[C@H](O)[C@H](CN(CCCC)CCCC)NC(=O)OC(C)(C)C`, the inhibition at 10 µM was -9.61%.

Regarding `CCCCCCCCCCCCCC[C@H](O)[C@H](CO[Si](c1ccccc1)(c1ccccc1)C(C)(C)C)NC(=O)OC(C)(C)C`, the inhibition at 10 µM is -37.5%.

Regarding `CCCCCCCCCCCCCC[C@H](OCOC)[C@H](CO[Si](c1ccccc1)(c1ccccc1)C(C)(C)C)NC(=O)OC(C)(C)C`, the inhibition at 10 µM is -28%.

Turning to `CCCCCCCCCCCCCC[C@H](OCOC)[C@H](CN(CCCC)CCCC)NC(=O)OC(C)(C)C`, the inhibition at 10 µM came to 22.3%.

Consider `CCCCCCCCCCCCCC[C@H](OCOC)[C@H](CN1CCSCC1)NC(=O)OC(C)(C)C`, for which the inhibition at 10 µM worked out at 4.73%.

For another assay, the system named is HT-29. Description: Antiproliferative activity against human HT-29 cells assessed as reduction in cell growth at 10 uM incubated for 48 hrs by SRB assay relative to control. Type of assay: functional. The procedure, abridged:
as §1
With `CCCCCCCCCCCCCC[C@H](OCOC)[C@H](CN(CC)CC)NC(=O)OC(C)(C)C`, the inhibition at 10 µM is -3.21%.

`CCCCCCCCCCCCCC[C@H](O)[C@H](CN1CCSCC1)NC(=O)OC(C)(C)C`: the inhibition at 10 µM was determined as 12%.

Take `CCCCCCCCCCCCCC[C@H](O)[C@H](CN(CCCC)CCCC)NC(=O)OC(C)(C)C`: the inhibition at 10 µM came out at 9.83%.

As to `CCCCCCCCCCCCCC[C@H](O)[C@H](CO[Si](c1ccccc1)(c1ccccc1)C(C)(C)C)NC(=O)OC(C)(C)C`, the inhibition at 10 µM is -14.4%.

For the compound `CCCCCCCCCCCCCC[C@H](OCOC)[C@H](CO[Si](c1ccccc1)(c1ccccc1)C(C)(C)C)NC(=O)OC(C)(C)C`, the inhibition at 10 µM was -18.8%.

For `CCCCCCCCCCCCCC[C@H](OCOC)[C@H](CN(CCCC)CCCC)NC(=O)OC(C)(C)C`, the inhibition at 10 µM amounted to 15%.

Turning to `CCCCCCCCCCCCCC[C@H](OCOC)[C@H](CN1CCSCC1)NC(=O)OC(C)(C)C`, the inhibition at 10 µM is 8.57%.

For another assay, the system named is NCI-H358. Put plainly: Antiproliferative activity against human NCI-H358 cells assessed as reduction in cell growth at 10 uM incubated for 48 hrs by SRB assay relative to control. In kind it is functional. The procedure, abridged: as §1
With `CCCCCCCCCCCCCC[C@H](O)[C@H](CN(CC)CC)NC(=O)OC(C)(C)C`, the inhibition at 10 µM stood at 8.37%.

For `CCCCCCCCCCCCCC[C@H](OCOC)[C@H](CN1CCN(C)CC1)NC(=O)OC(C)(C)C`, the inhibition at 10 µM is 18.9%.

As to `CCCCCCCCCCCCCC[C@H](OCOC)[C@H](CN(CC)CC)NC(=O)OC(C)(C)C`, the inhibition at 10 µM was determined as 14.9%.

With `CCCCCCCCCCCCCC[C@H](O)[C@H](CN1CCSCC1)NC(=O)OC(C)(C)C`, the inhibition at 10 µM is 10.8%.

On to `CCCCCCCCCCCCCC[C@H](O)[C@H](CN(CCCC)CCCC)NC(=O)OC(C)(C)C`, for which the inhibition at 10 µM is 9.4%.

Turning to `CCCCCCCCCCCCCC[C@H](O)[C@H](CO[Si](c1ccccc1)(c1ccccc1)C(C)(C)C)NC(=O)OC(C)(C)C`, the inhibition at 10 µM came to 3.11%.

For `CCCCCCCCCCCCCC[C@H](OCOC)[C@H](CO[Si](c1ccccc1)(c1ccccc1)C(C)(C)C)NC(=O)OC(C)(C)C`, the inhibition at 10 µM is -2.89%.

Take `CCCCCCCCCCCCCC[C@H](OCOC)[C@H](CN(CCCC)CCCC)NC(=O)OC(C)(C)C`: the inhibition at 10 µM came out at 25.1%.

On to `CCCCCCCCCCCCCC[C@H](OCOC)[C@H](CN1CCSCC1)NC(=O)OC(C)(C)C`, for which the inhibition at 10 µM stood at 22.7%.

For a further assay, the system named is MCF7. Description: Antiproliferative activity against human MCF7 cells assessed as reduction in cell growth at 10 uM incubated for 48 hrs by SRB assay relative to control. In kind it is functional. An outline of the steps:
as §1
Consider `CCCCCCCCCCCCCC[C@H](O)[C@H](CN(CC)CC)NC(=O)OC(C)(C)C`, for which the inhibition at 10 µM was 18.7%.

With `CCCCCCCCCCCCCC[C@H](OCOC)[C@H](CN1CCN(C)CC1)NC(=O)OC(C)(C)C`, the inhibition at 10 µM was found to be 28%.

As to `CCCCCCCCCCCCCC[C@H](OCOC)[C@H](CN(CC)CC)NC(=O)OC(C)(C)C`, the inhibition at 10 µM is 25.2%.

`CCCCCCCCCCCCCC[C@H](O)[C@H](CN1CCSCC1)NC(=O)OC(C)(C)C`: the inhibition at 10 µM stood at 30.2%.

`CCCCCCCCCCCCCC[C@H](O)[C@H](CN(CCCC)CCCC)NC(=O)OC(C)(C)C`: the inhibition at 10 µM was 21.5%.

On to `CCCCCCCCCCCCCC[C@H](O)[C@H](CO[Si](c1ccccc1)(c1ccccc1)C(C)(C)C)NC(=O)OC(C)(C)C`, for which the inhibition at 10 µM was determined as 2.79%.

For `CCCCCCCCCCCCCC[C@H](OCOC)[C@H](CO[Si](c1ccccc1)(c1ccccc1)C(C)(C)C)NC(=O)OC(C)(C)C`, the inhibition at 10 µM was -7.95%.

In the case of `CCCCCCCCCCCCCC[C@H](OCOC)[C@H](CN(CCCC)CCCC)NC(=O)OC(C)(C)C`, the inhibition at 10 µM turned out to be 27.1%.

Regarding `CCCCCCCCCCCCCC[C@H](OCOC)[C@H](CN1CCSCC1)NC(=O)OC(C)(C)C`, the inhibition at 10 µM turned out to be 24%.
